Experimental findings from ChEMBL document CHEMBL3621143, “Discovery of BMS-641988, a Novel Androgen Receptor Antagonist for the Treatment of Prostate Cancer” (ACS Med Chem Lett, 2015) are described below.

The source made the active and inactive calls. No cut-off for these calls is given here.

A short description of data set [1]: Oral bioavailability in dog at 2 mg/kg. In kind it is ADME, organism-based, Canis lupus familiaris. The note with it: in vivo. The method, boiled down:
(§1)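 Single IV and oral doses in mouse and rat (IV 5, PO 10 mg/kg) and dog (IV 1, PO 2 mg/kg). Half-life, clearance, AUC0-∞ (µM*h) and %F derived from the plasma profiles.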

Data set [2] in a line: Half life in rat at 5 mg/kg, iv and 10 mg/kg, po. In kind it is ADME, organism-based. Particulars: in vivo. The method, boiled down:
as §1

Data set [3] deals with T1, Cytochrome P450 2B6 (Homo sapiens, UniProt P20813).
T1 sequence (P20813 whole entry): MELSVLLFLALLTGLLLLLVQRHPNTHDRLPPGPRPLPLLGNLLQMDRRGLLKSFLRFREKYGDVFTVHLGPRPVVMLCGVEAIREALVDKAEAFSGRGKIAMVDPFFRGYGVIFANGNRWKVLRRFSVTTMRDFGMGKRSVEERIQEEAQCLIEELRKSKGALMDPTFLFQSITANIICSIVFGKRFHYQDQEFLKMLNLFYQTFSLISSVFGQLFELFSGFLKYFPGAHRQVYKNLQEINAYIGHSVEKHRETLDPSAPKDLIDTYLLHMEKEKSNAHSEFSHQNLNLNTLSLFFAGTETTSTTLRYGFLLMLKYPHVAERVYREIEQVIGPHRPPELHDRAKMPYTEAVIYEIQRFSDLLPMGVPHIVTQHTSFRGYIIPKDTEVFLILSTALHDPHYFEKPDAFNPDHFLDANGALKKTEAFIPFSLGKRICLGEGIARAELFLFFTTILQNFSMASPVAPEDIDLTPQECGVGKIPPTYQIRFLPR
The data set can be described thus: Inhibition of human CYP2B6. In kind it is ADME.

Data set [4] in a line: Clearance in rat at 5 mg/kg, iv and 10 mg/kg, po. In kind it is ADME, organism-based. The note with it: in vivo. In outline:
as §1

Data set [5] deals with Cytochrome P450 2D6 (Homo sapiens, UniProt P10635). The data set can be described thus: Inhibition of human CYP2D6. In kind it is ADME.
Data set [6] in a line: Clearance in dog at 1 mg/kg, iv and 2 mg/kg, po. Particulars: in vivo. In kind it is ADME, organism-based, Canis lupus familiaris. The method, boiled down: as §1
Data set [7] has as its system Rattus norvegicus. Put plainly: In vivo antagonist activity at androgen receptor in immature Sprague-Dawley rat prostate weight model assessed as testosterone propionate-induced weight of seminal vesicles over full body weight at 1 mg/kg, po qd administered for 4 days. Set-up: scale not given: the % may be the effect or the level left. In kind it is functional. In outline:
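Immature rat prostate weight PK/PD model. Oral dosing once daily at 1 or 10 mg/kg for 4 days. Seminal vesicle weight expressed as % of full body weight, n=3, scaled so testosterone-treated control = 100% and sham = 10%.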

Data set [8] concerns Hepatocyte. Put plainly: Drug metabolism in rat hepatocytes assessed per 10^6 cells. In kind it is ADME, cell-based. The method, boiled down: (§2)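 Metabolic rate in mouse, rat, dog, monkey and human hepatocyte incubations, expressed as pmol/min/10^6 cells.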
In data set [9] the test system is Hepatocyte. Put plainly: Drug metabolism in human hepatocytes assessed per 10^6 cells. In kind it is ADME, cell-based. In outline: as §2
The nature of data set [10]: Fraction unbound in human plasma by equilibrium dialysis method. In kind it is ADME, cell-free. The method, boiled down:
(§3)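 Plasma protein binding measured by equilibrium dialysis in mouse, rat, dog and human plasma, reported as % free.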
(Equilibrium dialysis compares concentrations on both sides of a semipermeable membrane.)

The target in data set [11] is T2, Androgen receptor (Homo sapiens, UniProt P10275).
T2 sequence (P10275 whole entry): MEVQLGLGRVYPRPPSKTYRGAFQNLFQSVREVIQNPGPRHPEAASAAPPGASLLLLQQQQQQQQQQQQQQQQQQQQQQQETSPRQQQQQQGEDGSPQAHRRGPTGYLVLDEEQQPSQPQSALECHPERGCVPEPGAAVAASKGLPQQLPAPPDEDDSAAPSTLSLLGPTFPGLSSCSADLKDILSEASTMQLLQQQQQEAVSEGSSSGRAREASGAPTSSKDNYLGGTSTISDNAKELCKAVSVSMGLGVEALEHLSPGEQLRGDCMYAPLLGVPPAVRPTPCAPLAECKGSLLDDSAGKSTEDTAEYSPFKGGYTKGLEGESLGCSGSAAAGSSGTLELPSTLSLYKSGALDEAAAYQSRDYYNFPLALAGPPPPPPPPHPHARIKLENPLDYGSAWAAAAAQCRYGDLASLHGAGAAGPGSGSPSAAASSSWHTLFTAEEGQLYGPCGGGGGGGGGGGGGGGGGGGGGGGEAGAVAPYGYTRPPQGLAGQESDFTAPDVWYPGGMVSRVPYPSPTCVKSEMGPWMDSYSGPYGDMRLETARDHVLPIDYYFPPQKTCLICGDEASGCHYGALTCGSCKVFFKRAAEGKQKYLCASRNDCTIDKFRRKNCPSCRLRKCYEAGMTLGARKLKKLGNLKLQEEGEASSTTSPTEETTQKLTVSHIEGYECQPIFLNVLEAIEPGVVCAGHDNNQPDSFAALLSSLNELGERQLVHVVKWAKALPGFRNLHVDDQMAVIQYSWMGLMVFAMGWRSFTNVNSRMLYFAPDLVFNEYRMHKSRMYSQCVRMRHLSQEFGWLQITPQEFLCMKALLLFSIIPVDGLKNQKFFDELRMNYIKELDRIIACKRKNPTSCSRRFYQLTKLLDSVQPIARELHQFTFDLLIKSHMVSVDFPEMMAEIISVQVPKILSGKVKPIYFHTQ
The data set can be described thus: Antagonist activity at androgen receptor in human MDA-MB-453 cells assessed as inhibition of DHT-induced PSA expression by alkaline phosphatase reporter gene assay. In kind it is cell-based. For orientation: A reporter such as luciferase makes a cellular process visible.

Data set [12] deals with Cytochrome P450 2C9 (Homo sapiens, UniProt P11712). The data set can be described thus: Inhibition of human CYP2C9. In kind it is ADME.
The nature of data set [13]: Fraction unbound in dog plasma by equilibrium dialysis method. In kind it is ADME, cell-free, Canis lupus familiaris. In outline: as §3
For data set [14], the system named is CWR22. Put plainly: Antitumor activity against human CWR22 cells in Balb/c athymic (nu/nu) mouse CWR22-BMSLD1 prostate cancer xenograft model assessed as tumor growth inhibition at 90 mg/kg, po qd administered for 45 days measured every day during compound dosing. In kind it is functional, organism-based. In outline:
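CWR22-BMSLD1 human prostate cancer xenograft. Oral once-daily dosing at 90 mg/kg for 45 days, or at 150 mg/kg for 35 days, with a vehicle group. Median tumor volume (mm3) tracked against days post implant.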
Background: In xenograft studies the graft and the host belong to different species.

In data set [15] the target is Cytochrome P450 3A4 (Homo sapiens, UniProt P08684). The data set can be described thus: Inhibition of human CYP3A4. In kind it is ADME.
Data set [16] in a line: Half life in mouse at 5 mg/kg, iv and 10 mg/kg, po. In kind it is ADME, organism-based. Particulars: in vivo. In outline: as §1
For data set [17], the system named is Hepatocyte. Put plainly: Drug metabolism in mouse hepatocytes assessed per 10^6 cells. In kind it is ADME, cell-based. In outline: as §2
A short description of data set [18]: Clearance in mouse at 5 mg/kg, iv and 10 mg/kg, po. In kind it is ADME, organism-based. Particulars: in vivo. The method, boiled down: as §1
Data set [19] is described as follows: Drug metabolism in dog hepatocytes assessed per 10^6 cells. In kind it is ADME, cell-based, Canis lupus familiaris, Hepatocyte. In outline:
as §2

Sequence of Cytochrome P450 3A4 (P08684 whole entry): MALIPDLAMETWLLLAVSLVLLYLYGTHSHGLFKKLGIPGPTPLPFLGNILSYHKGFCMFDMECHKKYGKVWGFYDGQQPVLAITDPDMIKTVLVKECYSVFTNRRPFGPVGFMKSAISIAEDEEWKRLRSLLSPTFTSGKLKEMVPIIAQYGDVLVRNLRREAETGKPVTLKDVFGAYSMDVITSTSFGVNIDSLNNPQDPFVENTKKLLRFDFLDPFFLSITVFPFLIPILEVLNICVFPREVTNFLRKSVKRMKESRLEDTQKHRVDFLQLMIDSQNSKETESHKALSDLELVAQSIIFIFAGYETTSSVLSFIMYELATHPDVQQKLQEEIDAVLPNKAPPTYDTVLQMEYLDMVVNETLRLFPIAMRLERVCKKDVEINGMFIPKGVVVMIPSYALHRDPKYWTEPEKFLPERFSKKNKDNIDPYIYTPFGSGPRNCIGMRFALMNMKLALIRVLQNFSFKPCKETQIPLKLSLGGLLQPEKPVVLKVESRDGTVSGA
Sequence of Cytochrome P450 2D6 (P10635 whole entry): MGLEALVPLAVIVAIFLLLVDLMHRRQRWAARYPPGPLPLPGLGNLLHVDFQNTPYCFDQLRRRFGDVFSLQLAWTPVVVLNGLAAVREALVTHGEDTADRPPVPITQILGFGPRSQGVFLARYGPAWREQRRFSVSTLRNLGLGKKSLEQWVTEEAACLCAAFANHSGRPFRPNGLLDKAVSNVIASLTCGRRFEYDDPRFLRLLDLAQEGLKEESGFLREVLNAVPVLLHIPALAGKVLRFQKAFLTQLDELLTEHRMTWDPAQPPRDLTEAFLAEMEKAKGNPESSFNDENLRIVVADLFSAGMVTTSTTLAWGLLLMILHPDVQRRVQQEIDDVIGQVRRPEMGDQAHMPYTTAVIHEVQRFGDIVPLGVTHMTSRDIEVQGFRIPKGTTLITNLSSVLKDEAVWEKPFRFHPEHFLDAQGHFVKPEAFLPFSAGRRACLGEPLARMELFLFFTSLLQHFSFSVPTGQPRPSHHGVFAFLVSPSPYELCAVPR
Sequence of Cytochrome P450 2C9 (P11712 whole entry): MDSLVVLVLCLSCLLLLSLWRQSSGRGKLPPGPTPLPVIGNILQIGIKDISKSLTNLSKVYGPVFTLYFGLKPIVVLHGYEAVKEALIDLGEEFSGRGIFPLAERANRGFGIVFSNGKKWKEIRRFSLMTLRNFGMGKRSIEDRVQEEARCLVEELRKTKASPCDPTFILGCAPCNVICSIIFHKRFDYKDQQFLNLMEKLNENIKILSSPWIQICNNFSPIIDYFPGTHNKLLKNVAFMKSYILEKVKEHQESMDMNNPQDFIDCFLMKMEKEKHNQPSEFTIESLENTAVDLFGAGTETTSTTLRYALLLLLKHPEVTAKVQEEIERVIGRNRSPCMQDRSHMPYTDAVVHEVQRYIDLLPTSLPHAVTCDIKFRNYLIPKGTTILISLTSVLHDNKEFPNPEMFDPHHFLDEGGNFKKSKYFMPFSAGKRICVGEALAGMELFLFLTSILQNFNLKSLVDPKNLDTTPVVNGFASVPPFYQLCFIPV

A word on the bioavailability: it is dose-corrected exposure relative to a reference, in per cent. Usually half-life stands for the time in which the quantity being followed falls by half. The term IC50 denotes the point on the concentration scale where inhibition reaches its midpoint. As usually defined, the fraction unbound is the share of the substance not bound to proteins or other matrix. Regarding `CCS(=O)(=O)N[C@@H]1C[C@]2(C)O[C@]1(C)[C@@H]1C(=O)N(c3ccc(C#N)c(C(F)(F)F)c3)C(=O)[C@@H]12`, the bioavailability in data set [1] is 79%. For the same compound, the half-life in data set [2] is 3.7 h; in data set [16], 2.4 h. Further, the IC50 in data set [3] is greater than 40 µM; in data set [5], greater than 40 µM; in data set [11], 0.016 µM; in [12] it was greater than 40 µM; in data set [15], greater than 40 µM. Further, the clearance in data set [4] was found to be 6.5 mL/min/kg; in data set [6] it was 0.35 mL/min/kg; in data set [18], 4.5 mL/min/kg. For the same compound, the Activity in [7] was 58%. Moreover, the Drug metabolism in data set [8] is 26 pmol/min; in data set [9] it was 2 pmol/min; in data set [17], 0 pmol/min; in data set [19] it was 3 pmol/min. In addition, the fraction unbound in data set [10] worked out at 0.104; in data set [13] it was 0.165. The TGI entry in data set [14] was “Active”.
